Drawing on ChEMBL document CHEMBL1123276, “Analgetic and antiinflammatory 7-aroylbenzofuran-5-ylacetic acids and 7-aroylbenzothiophene-5-ylacetic acids” (1986), this text covers Relative potency and ED50 for 19 compounds.

What all share (assay type): functional
Assay [1] relates to Mus musculus. In words: Inhibition of phenylquinone -induced writhing in male mice by p.o. administration 20 min prior to i.p. phenylquinone (relative to aspirin). The procedure, abridged: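 Male mice, 18-20 g, dosed orally in the same aqueous saline/CMC/polysorbate 80/benzyl alcohol vehicle 20 min before intraperitoneal phenylquinone. Writhing observed for 10 min. Potency vs aspirin derived from dose-response curves by analysis of variance. Eight mice per dose group.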

Assay [2] concerns Rattus norvegicus. In words: Anti-inflammatory activity against carrageenan-induced paw edema in female rats relative to phenylbutazone by p.o. administration. Put shortly: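 Test agents given in saline/0.5% carboxymethylcellulose/0.4% polysorbate 80/0.9% benzyl alcohol aqueous vehicle. Rats killed 4 h after dosing, and both hindpaws excised and weighed. Potency vs phenylbutazone taken from dose-response plots of mean % weight increase of treated over untreated paw. Six rats per dose, at least four doses, linear parallel curves, analysis of variance.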

Assay [3] concerns Rattus norvegicus. The assay is described as follows: Chronic gastrointestinal erosive activity in male rats by the oral administration was determined. The procedure, abridged: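 Male Cox/SD rats, 190-220 g, acclimated about 1 week. Dosed orally once daily in phosphate-buffered saline (1 mL/100 g) for 7 consecutive days, 5 rats per dose. Food withdrawn on the last dosing day. Killed one day after the last dose, with body weight recorded at start and at sacrifice. Stomach and small intestine scored blind for lesions.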

The species entered for assay [4] is Mus musculus. In words: Dose required for the inhibition of phenylquinone-induced writhing in male mice.

Each structure is given as a SMILES string.

As to `O=C(O)Cc1cc(C(=O)c2ccccc2)c2sccc2c1`, the Relative potency in assay [1] is given as 0.4; in assay [2], 0.6.
With `O=C(O)Cc1cc2c(c(C(=O)c3ccccc3)c1)SCC2`, the Relative potency in assay [1] was less than 1; in assay [2] it was 0.6.
In the same order, the values of `O=C(O)Cc1cc(C(=O)c2ccc(Cl)cc2)c2occc2c1` are 33.9 and 0.6.
In the same order, the values of `CC(C(=O)O)c1cc(C(=O)c2ccc(Cl)cc2)c2occc2c1` (stereo not drawn) are 42.9 and 2.
On to `C[S+]([O-])c1ccc(C(=O)c2cc(CC(=O)O)cc3ccoc23)cc1` (stereo not drawn), for which the Relative potency in assay [1] is listed as 7.5; in assay [2], 1.8.
As to `CC(C(=O)O)c1cc(C(=O)c2ccccc2)c2occc2c1` (stereo not drawn), the results for the Relative potency in assay [1] and in assay [2] were 42.4 and 1.8, respectively.
In the case of `O=C(O)Cc1cc(C(=O)c2ccc(Cl)cc2)c2sccc2c1`, the Relative potency in assay [1] is on record as 7; in assay [2] it was 1.5.
On to `COc1ccc(C(=O)c2cc(CC(=O)O)cc3ccoc23)cc1`, for which the Relative potency in assay [1] was determined as 33; in assay [2], 1.
Regarding `CS(=O)(=O)c1ccc(C(=O)c2cc(CC(=O)O)cc3ccoc23)cc1`, the Relative potency in assay [1] was less than 1.
For `CC(C(=O)O)c1cc(C(=O)c2ccc(C=O)cc2)c2occc2c1` (stereo not drawn), the Relative potency worked out at 45 in assay [1] and 1.3 in assay [2].
For `CSc1ccc(C(=O)c2cc(CC(=O)O)cc3c2OCC3)cc1`, the values for the Relative potency in assay [1] and in assay [2] were 8 and 0.2, respectively.
In the same order, the values of `O=C(O)Cc1cc2c(c(C(=O)c3ccc(Cl)cc3)c1)OCC2` are 7 and 0.8.
The corresponding values for `O=C(O)Cc1cc2c(c(C(=O)c3ccccc3)c1)OCC2` are 0.25 and 0.7.
In the same order, the values of `O=C(O)Cc1cc2c(c(C(=O)c3ccc(Cl)cc3)c1)SCC2` are 0.6 and 0.6.
As for `CSc1ccc(C(=O)c2cc(C(C)C(=O)O)cc3ccoc23)cc1` (stereo not drawn), the ED50 in assay [3] was not above 1 mg/kg. The figures for the Relative potency in assay [1] and in assay [2] were 25 and 18.6, respectively.
As for `O=C(O)Cc1cc(C(=O)c2ccccc2)c2occc2c1`, the Relative potency turned out to be 40 in assay [1] and 1 in assay [2].
On to `COc1ccc2c(c1)c(CC(=O)O)c(C)n2C(=O)c1ccc(Cl)cc1` [INDOMETHACIN], for which the ED50 was 3 mg/kg in assay [3] (Rattus norvegicus, po) and 1.16 mg/kg in assay [4]. The Relative potency is 60 in assay [1] and 16 in assay [2].
For the compound `CSc1ccc(C(=O)c2cc(CC(=O)O)cc3ccoc23)cc1` [TIFURAC], the ED50 in assay [3] (Rattus norvegicus, po) is not below 90 mg/kg; in assay [4], 1.2 mg/kg. In addition, the Relative potency turned out to be 57 in assay [1] and 3 in assay [2].
Consider `Cc1cc(CC(=O)O)n(C)c1C(=O)c1ccc(Cl)cc1` [ZOMEPIRAC], for which the ED50 in assay [3] (Rattus norvegicus, po) was 10 mg/kg; in assay [4] it was 1.75 mg/kg. In assay [1], this compound came in with a Relative potency of 40.
